Measured values as given in ChEMBL document CHEMBL1139810, “Novel anti-infection agents: small-molecule inhibitors of bacterial transcription factors” (Bioorg Med Chem Lett, 2007).

Experiments:
Escherichia coli [1] = assay: Inhibition of Escherichia coli SoxS binding to DNA at 50 ug/mL
Staphylococcus aureus = assay: Antimicrobial activity against antibiotic-susceptible Staphylococcus aureus RN450; assay type: functional
[2] = Inhibition of Escherichia coli SoxS binding to DNA
Escherichia coli [3] = assay: Reduction of colony formation in urinary tract infection mouse model assessed per gram of kidney at 10 mg/kg, ip; assay type: functional; conditions: route intraperitoneal
Escherichia coli [4] = assay: Antimicrobial activity against antibiotic-susceptible Escherichia coli ML308-225; assay type: functional
Escherichia coli [5] = assay: Inhibition of Escherichia coli SoxS binding to DNA at 25 ug/mL
[6] = Inhibition of Salmonella Typhimurium Rma binding to DNA; set-up: species or system Salmonella enterica subsp. enterica serovar Typhimurium
Escherichia coli [7] = assay: Inhibition of Escherichia coli Rob binding to DNA; assay type: functional, organism-based
[8] = target: T1, HTH-type transcriptional regulator ExsA (Pseudomonas aeruginosa (strain ATCC 15692 / PAO1 / 1C / PRS 101 / LMG12228), UniProt P26993); assay: Inhibition of Pseudomonas aeruginosa ExsA binding to DNA
T1 sequence (P26993 whole entry): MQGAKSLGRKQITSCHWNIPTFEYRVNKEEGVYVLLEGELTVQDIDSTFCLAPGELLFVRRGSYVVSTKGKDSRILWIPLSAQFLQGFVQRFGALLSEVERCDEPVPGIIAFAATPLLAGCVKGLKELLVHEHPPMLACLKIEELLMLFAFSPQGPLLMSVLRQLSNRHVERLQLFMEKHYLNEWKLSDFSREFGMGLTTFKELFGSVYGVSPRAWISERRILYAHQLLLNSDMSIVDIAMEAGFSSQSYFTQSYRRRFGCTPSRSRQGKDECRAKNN

[9] = Inhibition of Proteus mirabilis PqrA binding to DNA
[10] = Inhibition of Escherichia coli MarA binding to DNA
How it was run: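 Binding of the 6-His-tagged Mar protein (20 nM) to biotinylated double-stranded target DNA (2 nM) was measured with test compound on streptavidin-coated wells. After washing, retained protein was read by luminescence, and inhibition appeared as signal loss. Selected compounds were also incubated with DNA and run on agarose gels to check whether they altered DNA structure.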

Compound	inhibition (Escherichia coli [1]) [%]	further results
N#CCOn1c(-c2ccccc2)nc2ccc([N+](=O)[O-])cc21	12	
COc1ccc(-c2nc3ccc([N+](=O)[O-])cc3n2O)cc1	12	
CC(=O)Nc1cccc(-c2nc3ccc([N+](=O)[O-])cc3n2O)c1	32	
Nc1ccccc1-c1nc2ccc([N+](=O)[O-])cc2n1O	2	
COc1ccc(C(=O)Nc2ccc(-c3nc4ccc([N+](=O)[O-])cc4n3O)cc2)cc1		MIC (Staphylococcus aureus): > 64 µg/mL; IC50 [2]: 2500 nM; CFU (Escherichia coli [3]): 1; MIC (Escherichia coli [4]): > 64 µg/mL
CC(=O)Nc1ccc(-c2nc3ccc([N+](=O)[O-])cc3n2O)cc1	100	inhibition (Escherichia coli [5]): 58%
Cc1ccc(C(=O)Nc2ccc(-c3nc4ccc([N+](=O)[O-])cc4n3O)cc2)cc1		MIC (Staphylococcus aureus): > 64 µg/mL; IC50 [2]: 10000 nM; MIC (Escherichia coli [4]): > 64 µg/mL
C/C(=N/O)c1ccc2nc(-c3ccccc3)n(O)c2c1	38	
NCCOn1c(-c2ccccc2)nc2ccc([N+](=O)[O-])cc21	0	
O=C(NCc1ccc(-c2nc3ccc([N+](=O)[O-])cc3n2O)cc1)c1ccccc1	44	
O=[N+]([O-])c1ccc2nc(-c3ccccc3)n(O)c2c1	38	
CN(C)c1cccc(-c2nc3ccc([N+](=O)[O-])cc3n2O)c1	30	
COn1c(-c2ccccc2)nc2ccc([N+](=O)[O-])cc21	17	
O=[N+]([O-])c1ccc2nc(-c3ccc(O)cc3)n(O)c2c1	35	
CN(C)c1ccc2nc(-c3ccccc3)n(O)c2c1	28	
On1c(-c2ccccc2)nc2ccc(C(F)(F)F)cc21	26	
CC(C)(C)c1ccc2nc(-c3ccccc3)n(O)c2c1	0	
O=[N+]([O-])c1ccc2nc(-c3ccc(Oc4ccccc4)cc3)n(O)c2c1	14	
O=C(Nc1ccc(-c2nc3ccc([N+](=O)[O-])cc3n2O)cc1)c1ccc(F)cc1		IC50 [6]: 4900 nM; MIC (Staphylococcus aureus): > 64 µg/mL; IC50 [2]: 2800 nM; IC50 (Escherichia coli [7]): 4700 nM; IC50 [8]: 4000 nM; MIC (Escherichia coli [4]): > 64 µg/mL
NC(=O)c1ccc2nc(-c3ccccc3)n(O)c2c1	14	

Compound	inhibition (Escherichia coli [1]) [%]	further results
O=C(O)c1ccc2nc(-c3ccccc3)n(O)c2c1	12	
CS(=O)(=O)c1ccc2nc(-c3ccccc3)n(O)c2c1	35	
N#Cc1ccc2nc(-c3ccccc3)n(O)c2c1	30	
CN(C)c1ccc(C(=O)Nc2ccc(-c3nc4ccc([N+](=O)[O-])cc4n3O)cc2)cc1		IC50 [6]: 1800 nM; MIC (Staphylococcus aureus): > 64 µg/mL; IC50 [2]: 820 nM; IC50 (Escherichia coli [7]): 1300 nM; CFU (Escherichia coli [3]): 0.5; IC50 [8]: 1900 nM; IC50 [9]: 1400 nM; IC50 [10]: 1200 nM; MIC (Escherichia coli [4]): > 64 µg/mL
O=C(O)COn1c(-c2ccccc2)nc2ccc([N+](=O)[O-])cc21	14	
CC(=O)Nc1ccccc1-c1nc2ccc([N+](=O)[O-])cc2n1O	31	
On1c(-c2ccccc2)nc2ccc(F)cc21	26	
O=C(Nc1ccc(-c2nc3ccc([N+](=O)[O-])cc3n2O)cc1)c1cccc(Cl)c1		MIC (Staphylococcus aureus): > 64 µg/mL; IC50 [2]: 3400 nM; MIC (Escherichia coli [4]): > 64 µg/mL
On1c(-c2ccccc2)nc2ccccc21	0	
CCCOn1c(-c2ccccc2)nc2ccc([N+](=O)[O-])cc21	0	
O=[N+]([O-])c1ccc2nc(-c3ccc(Br)cc3)n(O)c2c1	26	
Nc1ccc(-c2nc3ccc([N+](=O)[O-])cc3n2O)cc1	80	
CC(=O)c1ccc2nc(-c3ccccc3)n(O)c2c1	37	
COc1ccc2nc(-c3ccccc3)n(O)c2c1	0	
O=C(O)CCOn1c(-c2ccccc2)nc2ccc([N+](=O)[O-])cc21	0	
CN(C)c1ccc(-c2nc3ccc([N+](=O)[O-])cc3n2O)cc1	75	
Nc1cccc(-c2nc3ccc([N+](=O)[O-])cc3n2O)c1	60	
O=[N+]([O-])c1ccc2nc(-c3ccccc3)n(OCCO)c2c1	0	
O=C(Nc1ccc(-c2nc3ccc([N+](=O)[O-])cc3n2O)cc1)c1ccccc1	100	MIC (Staphylococcus aureus): > 64 µg/mL; IC50 [2]: 17000 nM; MIC (Escherichia coli [4]): > 64 µg/mL; inhibition (Escherichia coli [5]): 100%
CCOC(=O)COn1c(-c2ccccc2)nc2ccc([N+](=O)[O-])cc21	0	
